CHT block: inhibitors of human choline transporter CHT. High affinity choline transporter 1 (Homo sapiens), Q9GZV3. CHT-expressing cells, membrane potential dye, choline response; active compounds read low. B-score at 10 µM. hit rate 0.86% among 310,000;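 active means B-score over 3 SD under the library average, and starting fluorescence ratio not unusually high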;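 further: choline stimulus applied at its EC90 after an EC20 pre-addition; B-score computed on integrated fluorescence ratio after choline addition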
procasp3 activ: activators of human procaspase-3 D3A mutant, primary screen, biochemical, absorbance, PC-3 D3A mutant, single concentration; hit rate 0.11% among 330,000; activation, % at 8.5 µM; recombinant procaspase-3 D3A, Ac-DEVD-pNA absorbance 405 nm; Caspase-3 (Homo sapiens), P42574; AID 463141, 2010;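 active means activation above the mean of all tested compounds plus 3 SD, cut at about 21% in these data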
Target sequence (P42574 whole entry D9A/D28A/D175A): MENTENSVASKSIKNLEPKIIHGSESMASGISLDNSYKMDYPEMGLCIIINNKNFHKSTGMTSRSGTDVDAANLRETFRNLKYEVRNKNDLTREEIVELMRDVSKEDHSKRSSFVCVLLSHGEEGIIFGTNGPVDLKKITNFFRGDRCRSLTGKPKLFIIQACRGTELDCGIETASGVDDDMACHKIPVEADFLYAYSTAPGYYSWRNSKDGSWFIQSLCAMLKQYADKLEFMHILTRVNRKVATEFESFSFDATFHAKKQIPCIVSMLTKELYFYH
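Assay system: Autoprocessing-dead procaspase-3 D3A mutant enzyme; also added: Ac-DEVD-pNA; doses: one concentration, 8.5 µM nominal, 0.8% DMSO; times: 1 h compound preincubation, 2 h substrate hydrolysis at 25 °C; technique: 405 nm absorbance of p-nitroaniline, reads at 0 and 120 min; measure: % activation between DMSO and enzyme-spiked controls; repeats: single replicate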
procasp7 counter: procaspase-7 activators, primary screen, counter-screen for procaspase-3 activator project, biochemical, absorbance, HTS, human; recombinant procaspase-7, Ac-DEVD-pNA absorbance 405 nm; D23A/D198A/D206A triple mutant, cannot self-cleave; scale: DMSO 0, 5 µM enzyme 100; activation, % at 8.5 µM; hit rate 0.093% among 330,000; AID 463210, 2010;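 active means percent activation above the screen-wide mean plus 3 SD, cut at about 25% in these data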
Target sequence (P55210 whole entry D23A/D198A/D206A): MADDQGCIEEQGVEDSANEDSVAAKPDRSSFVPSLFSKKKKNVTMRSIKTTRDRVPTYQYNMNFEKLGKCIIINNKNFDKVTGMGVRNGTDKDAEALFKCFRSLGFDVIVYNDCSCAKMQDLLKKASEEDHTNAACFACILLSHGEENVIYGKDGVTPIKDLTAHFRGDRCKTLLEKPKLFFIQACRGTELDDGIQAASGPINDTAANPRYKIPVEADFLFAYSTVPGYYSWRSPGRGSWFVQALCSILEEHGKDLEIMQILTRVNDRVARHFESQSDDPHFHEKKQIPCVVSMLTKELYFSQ
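Assay system: Uncleavable procaspase-7 mutant enzyme / Input: 2 µM procaspase-7 mutant as dispensed / Dosing: single nominal 8.5 µM compound dose, 0.8% DMSO final / Timing: 1 h enzyme–compound preincubation and 2 h substrate reaction, both 25 °C / Detection: p-Nitroaniline absorbance at 405 nm, read at 0 and 120 min / Replication: singlicate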
CHT allo act: CHT positive allosteric modulators, primary screen, cell-based, membrane potential dye, choline EC20 | High affinity choline transporter 1 (Homo sapiens), Q9GZV3 | CHT-expressing cells; active compounds read high; LV-AA mutant CHT in HEK293 cells | B-score at 10 µM | hit rate 0.49% among 310,000;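 active means initial fluorescence not abnormally high and integrated response B-score, plate-corrected, over 3 SD above library mean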
CHT act confirm: CHT activators, confirmation, cell-based, membrane potential dye, duplicate | shares compounds with CHT allo act | CHT-expressing cells, membrane potential dye fluorescence (FDSS); % of choline EC20–EC90 response window; HEK293 expressing CHT LV-AA mutant; choline added at its EC20 | activation, % at 10 µM | hit rate 91% among 2,500;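 active means primary screen active, with duplicate mean activation above negative control mean plus 3 SD, cut at about 11% in these data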
HEK293 MP dye: membrane potential response in parental HEK293 cells, counter-screen for CHT activator project, cell-based, membrane potential dye | AID 623908, 2012 | ratio readout change at 10 µM, hits read low | membrane potential dye fluorescence (FDSS); measured after EC20 choline addition | hit rate 62% among 2,500 | shares compounds with CHT allo act;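 active means duplicate-averaged ratio beyond 3 SD from buffer wells, up or down, though filed actives are nearly all decreases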
Numbers stand for hits; n = inactive; x = no result shown. Hits are enriched below; roughly 1.3% of the tested compounds scored in any of these assays.

SMILES | CHT block | procasp3 activ | procasp7 counter | CHT allo act | CHT act confirm | HEK293 MP dye
C[C@]12CCC3C(CC[C@H]4C[C@@H](O)CC[C@]34C)C1C[C@@H](Br)[C@@H]2O (some centres undefined) | x | n | n | x | x | x
CNc1cc(N2CCNCC2)ccc1[N+](=O)[O-] | n | n | n | n | 39 | -49
O=C(CCC(=O)N1CC2C[C@@H](C1)Cn1c2cccc1=O)NCCc1ccccc1F | n | n | n | n | x | x
CN(C)c1cc[n+](CC(O)C[n+]2ccc(N(C)C)cc2)cc1 | n | n | n | 7.73 | 35.1 | -70.7
OC(Cn1c2ccccc2c2ccccc21)C[n+]1cccc2ccccc21 (centres undefined) | n | n | n | n | 39.1 | -37.7
Nc1c(C(=O)NCc2ccco2)c2nc3ccccc3nc2n1CCN1CCOCC1 | n | n | n | 6.41 | 19.8 | -20.5
Fc1ccc(C[n+]2c(-c3ccccc3)cc(-c3ccccc3)cc2-c2ccccc2)cc1 | n | n | n | 8.15 | 31.7 | n
CN1CCN(c2nc(N(C)C)oc(=O)c2C#N)CC1 | n | n | n | n | 53.7 | -47.3
COc1ccccc1NC(=O)c1cn(CCC#N)nc1-c1cccc(Cl)c1 | n | x | x | n | x | x
OC(CNCCc1c[nH]c2ccccc12)c1ccccc1 (centres undefined) | n | n | n | n | x | x
CCCc1nc2ccc(Br)cc2c(=O)n1-c1ccc([N+](=O)[O-])c(C(F)(F)F)c1 | n | n | n | n | n | n
O=[N+]([O-])c1ccc(-[n+]2c(-c3ccccc3)cc(-c3ccccc3)cc2-c2ccccc2)cc1 | n | n | n | n | 65.6 | -28.1
COC(=O)C1=C(c2ccc(OC)c(OC)c2)C[C@@H]2CC[C@H]1N2C(=O)NC1CCCCC1 | x | n | n | x | x | x
Oc1ccc(-[n+]2c(-c3ccccc3)cc(-c3ccccc3)cc2-c2ccccc2)cc1 | n | n | n | 9.77 | 80.4 | -26
Cc1cc(C)c2c(ccc3cccc[n+]32)c1 | n | n | n | 6.3 | 72 | -55
Cc1cc(N2CCN(C)CC2)nc2ccccc12 | n | n | n | 7 | 49 | -51
CN1CCN(c2ccc([N+](=O)[O-])c(SCCO)c2)CC1 | n | n | n | 6.8 | 37 | -65
COc1ccccc1CCNCc1cccc(C(F)(F)F)c1 | n | n | n | n | x | x
COc1ccc(CC2c3cc(OC)c(OC)cc3CCN2C)cc1O (centres undefined) | n | n | n | n | x | x
Cc1nn(Cc2ccc(Cl)cc2Cl)c(Cl)c1C(=O)O | n | n | n | n | x | x
Cc1ccc(-c2nc(N3CCOCC3)s[n+]2-c2ccccc2)cc1 | n | n | n | 6.7 | 55 | n
CN1CCN(c2ccc([N+](=O)[O-])c(N)c2)CC1 | n | n | n | n | x | x
C[n+]1c(-c2ccccc2)cc(-c2ccc(O)cc2)cc1-c1ccccc1 | n | n | n | 6.96 | 55.4 | -57.6
O=C(c1ccc(Cl)cc1)C1CCCN(C2CCSCC2)C1 (centres undefined) | n | n | n | n | x | x
O=C(C[N+]12CCC(CC1)C(C(O)(c1ccccc1)c1ccccc1)C2)c1ccc(Br)cc1 (centres undefined) | n | n | n | n | 30 | -22
SMILES | CHT block | procasp3 activ | procasp7 counter | CHT allo act | CHT act confirm | HEK293 MP dye
CCCCCCC(Cl)(Cn1ccnc1)c1ccccc1 (centres undefined) | n | n | n | n | x | x
O=S(=O)(c1ccc(F)cc1)N1CCCCC1c1cccnc1 (centres undefined) | n | n | n | n | x | x
CN(C)C=C1C(=O)N(C2CCCCC2)C(=O)N(C2CCCCC2)C1=O | -5.37 | n | n | n | x | x
CCC(c1ccc(C)cc1)N1C(=O)C2C3CCC(O3)C2C1=O (centres undefined) | x | n | n | x | x | x
COc1ccccc1C1CC2CCC(C1OC(C)=O)N2Cc1ccccc1 (centres undefined) | n | n | n | n | x | x
COC(=O)C1=C(c2ccc(-c3ccccc3)c(F)c2)C[C@@H]2CC[C@H]1N2C(=O)NCc1cccc2ccccc12 | x | n | n | x | x | x
O=[N+]([O-])c1ccc2nc(N3CCNCC3)ccc2c1 | n | n | n | 11.1 | 37.0 | -50.6
CCOc1cc2c(cc1OCC)-n1cccc1C(c1cc(OC)ccc1F)NC2 (centres undefined) | n | n | n | n | x | x
CCN(CC)C(=O)c1ccc(NC(=O)CN2CCc3cc(OC)c(OC)cc3C2)cc1 | n | n | n | n | x | x
C1CC2OC2CC1C1CO1 (centres undefined) | x | n | n | x | x | x
N=C1c2ccccc2CN1c1ncccn1 | n | n | n | 7.89 | x | x
CC(OC(=O)c1cn(C)c2ccccc12)C(=O)N1CCCC1 (centres undefined) | x | n | n | x | x | x
CCn1c(P(C)(=O)O)nc2ccccc21 | n | n | n | n | x | x
COc1ccc2c3c([nH]c2c1)C(C)=NCC3 | n | n | n | n | 32.7 | -42.8
C[n+]1ccc(-c2cc[n+](C)cc2)cc1 | n | n | n | 10.9 | 85.4 | -100
CN1CCN(c2ccc([N+](=O)[O-])c(NCC3CCCO3)c2)CC1 (centres undefined) | n | n | n | 6.3 | 52 | -51
CCCCn1c(O)c(C(CC)=NC(C)c2ccccc2)c(=O)[nH]c1=O (centres undefined) | n | n | n | n | x | x
CCCCCCC[n+]1ccc(-c2cc[n+](CCCCCCC)cc2)cc1 | n | n | n | n | x | x
